According to ChEMBL document CHEMBL3351301, “Synthesis of triazole Schiff bases: novel inhibitors of nucleotide pyrophosphatase/phosphodiesterase-1” (Bioorg Med Chem, 2014):
Activity calls are given as the source filed them. No cut-off for these calls is given here.

What was measured:
[1] = Inhibition of snake venom NPP1 using bis(p-nitrophenyl)phosphate preincubated for 30 mins by spectrophotometry; design: species or system Serpentes
Method in brief: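 Snake venom PDE1/NPP1 at 7.42 × 10^-4 units, dissolved in cold deionized water. Assay in 33 mM Tris-HCl pH 8.8 with 30 mM magnesium acetate cofactor. Preincubated 30 min at 37 °C, then started with 0.33 mM bis(p-nitrophenyl)phosphate (total). p-Nitrophenol release read at 410 nm. Initial rates taken as Vmax/min and % inhibition calculated against control. Triplicates; IC50 derived by enzyme-kinetics fitting.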

[2] = Cytotoxicity against human PC3 cells; type: functional, cell-based; conditions: PC-3
[3] = target: Carbonic anhydrase (Homo sapiens) (UniProt P00918+P43166+P00915+P07451+P23280+O43570+Q9ULX7+Q16790+P22748+Q8N1Q1+Q9Y2D0+P35218); experiment: Inhibition of carbonic anhydrase (unknown origin); type: protein assay

| Structure (SMILES) | IC50 [1] | IC50 [2] [µM] | IC50 ([1]; read-out: IC50) [µM] | inhibition [3] |
| --- | --- | --- | --- | --- |
| Clc1ccc(/C=N/c2nnc[nH]2)c(Cl)c1 | Not Active | > 30 | – | – |
| Oc1ccccc1/C=N/n1cnnc1 | Not Active | > 30 | – | – |
| O=[N+]([O-])c1ccc(/C=N/c2nnc[nH]2)cc1 | Not Active | > 30 | – | – |
| Oc1cccc(/C=N/n2cnnc2)c1 | Not Active | > 30 | – | – |
| COc1ccc(/C=N/c2nnc[nH]2)cc1OC | Not Active | > 30 | – | – |
| CCOc1ccc(/C=N/c2nnc[nH]2)c(O)c1 | Not Active | > 30 | – | – |
| CCOc1cccc(/C=N/n2cnnc2)c1O | Not Active | > 30 | – | – |
| Brc1ccc(/C=N/n2cnnc2)cc1 | – | > 30 | 823 | – |
| COc1cccc(/C=N/n2cnnc2)c1O | Not Active | > 30 | – | – |
| CN(C)c1ccc(/C=N/c2nnc[nH]2)cc1 | – | > 30 | 132 | inactive |
| Oc1c(Cl)cc(Cl)cc1/C=N/c1nc[nH]n1 | Not Active | > 30 | – | – |
| Oc1ccc(Cl)cc1/C=N/n1cnnc1 | – | > 30 | 251 | inactive |
| COc1ccc(/C=N/n2cnnc2)cc1 | Not Active | > 30 | – | – |
| Oc1cccc(/C=N/n2cnnc2)c1O | – | > 30 | 153 | inactive |
| Oc1ccc(/C=N/n2cnnc2)cc1 | Not Active | > 30 | – | – |
| Cc1ccc(O)c(/C=N/c2nnc[nH]2)c1 | Not Active | > 30 | – | – |
| CCOc1ccc(/C=N/n2cnnc2)cc1 | Not Active | > 30 | – | – |
| Oc1c(Br)cc(Br)cc1/C=N/c1nnc[nH]1 | Not Active | > 30 | – | – |
| CSc1ccc(/C=N/n2cnnc2)cc1 | Not Active | > 30 | – | – |
| Oc1ccccc1/C=N/c1nnc[nH]1 | Not Active | > 30 | – | – |
| CSc1ccc(/C=N/c2nnc[nH]2)cc1 | Not Active | > 30 | – | – |
| COc1ccc(/C=N/n2cnnc2)cc1OC | Not Active | > 30 | – | – |
| Oc1ccc(Br)cc1/C=N/n1cnnc1 | – | > 30 | 405 | – |
| COc1cccc(/C=N/c2nnc[nH]2)c1O | Not Active | > 30 | – | – |
| O=C(O)CN(CCN(CC(=O)O)CC(=O)O)CC(=O)O [EDETIC ACID] | – | – | 278 | – |
| Oc1cc(O)c(/C=N/n2cnnc2)c(O)c1 | – | > 30 | 1160 | – |
